≈ marks a conversion by molar mass, not a printed value. Where only a bound is given, the exact number is not on record here.

We go through five molecules from ChEMBL document CHEMBL1149822, “Synthesis, antimicrobial and anti-inflammatory activities of some 1,2,4-triazolo[3,4-b][1,3,4]thiadiazoles and 1,2,4-triazolo[3,4-b][1,3,4]thiadiazines bearing trichlorophenyl moiety” (2008).

One assay deals with Rattus norvegicus. Briefly: Antiinflammatory activity against carrageenan-induced paw oedema in albino rat at 50 mg/kg, po relative to control. The assay is classed as functional. The method, boiled down: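 Albino rats of 180–250 g were fasted 18 h and placed in groups of six. Samples were suspended in 2% w/v acacia mucilage, and the vehicle group served as control. 30 min after dosing, carrageenan (1 mg mL⁻¹, 0.1 mL) was injected subcutaneously into the right hind paw. Paw volume was measured immediately and at 3 h, and % oedema inhibition was calculated versus vehicle controls.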
Background: The carrageenan paw model is a standard test of acute inflammation.

Assay [1] concerns Staphylococcus aureus. Briefly: Antibacterial activity against Staphylococcus aureus ATTC 25923 after 16 to 18 hrs by serial plate dilution method. The assay is classed as functional. The method, boiled down:
(§1)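 Serial dilutions were made in Mueller-Hinton broth in tubes, adjusted to […] with phosphate buffer, and inoculated with a standardized bacterial suspension. Tubes were incubated at 37 °C for 16–18 h. MIC was taken as the lowest concentration with no visible growth.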

Assay [2] has as its system Aspergillus flavus. Nature of the assay: Antifungal activity against Aspergillus flavus NCIM 524 by serial plate dilution method. Format: functional. The method, boiled down:
(§2)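 Agar of peptone 1 g, D-glucose 4 g and agar 2 g per 100 mL water, pH 5.7, was lawned with a fungal spore suspension in normal saline. The excess was decanted and plates were dried at 37 °C for 1 h. Wells were punched and compounds in DMSO were added, with a DMSO control. Plates were run in triplicate at 37 °C for 3–4 days, and the inhibition zone diameter was measured.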

Assay [3] relates to Escherichia coli. Nature of the assay: Antibacterial activity against Escherichia coli ATTC 25922 after 16 to 18 hrs by serial plate dilution method. The assay is classed as functional. Particulars: ATCC25922. The method, boiled down:
as §1

The test system of assay [4] is Aspergillus flavus. Nature of the assay: Antifungal activity against Aspergillus flavus NCIM 524 at 25 ug/ml after 3 to 4 days. Format: functional. The note with it: read-out: IZ. The gist of the method: as §2
Assay [5] deals with Talaromyces marneffei. Nature of the assay: Antifungal activity against Penicillium marneffei at […] ug/ml after 3 to 4 days. Format: functional. The note with it: read-out: IZ.
For assay [6], the system named is Escherichia coli. Briefly: Antibacterial activity against Escherichia coli ATTC 25922 at 12 ug/ml after 3 to 4 days. The assay is classed as functional. The note with it: ATCC25922, read-out: IZ. The method, boiled down:
(§3)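 Agar well diffusion. Plates were seeded with a bacterial suspension, the excess was decanted and plates were dried at 37 °C for 1 h. Wells were punched and compounds in DMSO were added, with DMSO wells as control. Plates were run in triplicate at 37 °C for 3–4 days and zones of inhibition were scored.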

Assay [7] has as its system Klebsiella pneumoniae. Briefly: Antibacterial activity against Klebsiella pneumoniae at 25 ug/ml after 3 to 4 days. Particulars: read-out: IZ. Format: functional. The gist of the method:
as §3

Assay [8] concerns Aspergillus fumigatus. Nature of the assay: Antifungal activity against Aspergillus fumigatus NCIM 902 at […] ug/ml after 3 to 4 days. The assay is classed as functional. The note with it: read-out: IZ.
Assay [9] deals with Pseudomonas aeruginosa. Nature of the assay: Antibacterial activity against Pseudomonas aeruginosa ATTC 27853 after 16 to 18 hrs by serial plate dilution method. Format: functional. Particulars: ATCC27853. The gist of the method:
as §1

In assay [10] the test system is Staphylococcus aureus. Briefly: Antibacterial activity against Staphylococcus aureus ATTC 25923 at 12 ug/ml after 3 to 4 days. The assay is classed as functional. The note with it: read-out: IZ. The method, boiled down: as §3
The subject of assay [11] is Klebsiella pneumoniae. Nature of the assay: Antibacterial activity against Klebsiella pneumoniae after 16 to 18 hrs by serial plate dilution method. The assay is classed as functional. The gist of the method: as §1
Assay [12] relates to Aspergillus fumigatus. Briefly: Antifungal activity against Aspergillus fumigatus NCIM 902 by serial plate dilution method. Format: functional.
The test system of assay [13] is Talaromyces marneffei. Nature of the assay: Antifungal activity against Penicillium marneffei by serial plate dilution method. Format: functional. The method, boiled down: as §2
Assay [14] concerns Pseudomonas aeruginosa. Nature of the assay: Antibacterial activity against Pseudomonas aeruginosa ATTC 27853 at 25 ug/ml after 3 to 4 days. Format: functional. The note with it: ATCC27853, read-out: IZ. The method, boiled down:
as §3

In assay [15] the test system is Trichophyton mentagrophytes. Briefly: Antifungal activity against Trichophyton mentagrophytes at 25 ug/ml after 3 to 4 days. The assay is classed as functional. Particulars: read-out: IZ. The gist of the method:
as §2

The subject of assay [16] is Trichophyton mentagrophytes. Briefly: Antifungal activity against Trichophyton mentagrophytes by serial plate dilution method. Format: functional.
Assay [17] has as its system Trichophyton mentagrophytes. Nature of the assay: Antifungal activity against Trichophyton mentagrophytes at 12 ug/ml after 3 to 4 days. The assay is classed as functional. The note with it: read-out: IZ. The method, boiled down:
as §2

Assay [18] relates to Aspergillus flavus. Briefly: Antifungal activity against Aspergillus flavus NCIM 524 at 12 ug/ml after 3 to 4 days. The assay is classed as functional. Particulars: read-out: IZ. The gist of the method:
as §2

In assay [19] the test system is Klebsiella pneumoniae. Briefly: microbe, parasite or virus in culture. Format: functional. Particulars: read-out: IZ.
In assay [20] the test system is Pseudomonas aeruginosa. Nature of the assay: microbe, parasite or virus in culture. The assay is classed as functional. The note with it: ATCC27853, read-out: IZ.
The subject of assay [21] is Talaromyces marneffei. Nature of the assay: Antifungal activity against Penicillium marneffei at 12 ug/ml after 3 to 4 days. Format: functional. The note with it: read-out: IZ. The method, boiled down: as §2
For assay [22], the system named is Staphylococcus aureus. Briefly: Antibacterial activity against Staphylococcus aureus ATTC 25923 at […] ug/ml after 3 to 4 days. Format: functional. Particulars: read-out: IZ.
Assay [23] relates to Pseudomonas aeruginosa. Briefly: Antibacterial activity against Pseudomonas aeruginosa ATTC 27853 at 12 ug/ml after 3 to 4 days. Format: functional. Particulars: ATCC27853, read-out: IZ. The gist of the method: as §3
For assay [24], the system named is Aspergillus flavus. Briefly: Antifungal activity against Aspergillus flavus NCIM 524 at […] ug/ml after 3 to 4 days. The assay is classed as functional. Particulars: read-out: IZ.
In assay [25] the test system is Trichophyton mentagrophytes. Briefly: Antifungal activity against Trichophyton mentagrophytes at […] ug/ml after 3 to 4 days. The assay is classed as functional. The note with it: read-out: IZ.
The subject of assay [26] is Klebsiella pneumoniae. Nature of the assay: Antibacterial activity against Klebsiella pneumoniae at 12 ug/ml after 3 to 4 days. Format: functional. The note with it: read-out: IZ. The method, boiled down:
as §3

In assay [27] the test system is Escherichia coli. Nature of the assay: microbe, parasite or virus in culture. The assay is classed as functional. The note with it: ATCC25922, read-out: IZ.
Assay [28] has as its system Aspergillus fumigatus. Nature of the assay: Antifungal activity against Aspergillus fumigatus NCIM 902 at 6.5 ug/ml after 3 to 4 days. The assay is classed as functional. Particulars: read-out: IZ. The gist of the method: as §2
Assay [29] concerns Staphylococcus aureus. Briefly: microbe, parasite or virus in culture. Particulars: read-out: IZ.

Take `Clc1cc(Cl)c(Cl)c(-c2nnc3sc(-c4cccc5cnccc45)nn23)c1`: at 50 mg/kg the inhibition in vivo in the assay with Rattus norvegicus was 22.6%. In addition, the MIC against Staphylococcus aureus [1] was 12 µg/mL (≈ 27.7 µM); against Aspergillus flavus [2] it was 25 µg/mL (≈ 57.8 µM); in the assay with Escherichia coli [3], 12 µg/mL (≈ 27.7 µM); in the assay with Pseudomonas aeruginosa [9], 25 µg/mL (≈ 57.8 µM); in the assay on Klebsiella pneumoniae [11], 25 µg/mL (≈ 57.8 µM); with Aspergillus fumigatus [12] it was 6.25 µg/mL (≈ 14.4 µM). Also, the MIC with Talaromyces marneffei [13] came out at 6.25 µg/mL (≈ 14.4 µM); in [16], 25 µg/mL (≈ 57.8 µM). The zone of inhibition at 25 µg/mL (with Aspergillus flavus [4]; with Klebsiella pneumoniae [7]; in the assay on Pseudomonas aeruginosa [14]; in assay [15]) was less than 10 mm each time. In addition, the zone of inhibition at 6.25 µg/mL with Talaromyces marneffei [5] and with Aspergillus fumigatus [8] was 16 mm each time. Besides, the zone of inhibition at 12 µg/mL in the assay on Escherichia coli [6] and with Staphylococcus aureus [10] was 11 mm each time.
As to `Clc1cc(Cl)c(Cl)c(-c2nnc3n2N=C(c2ccccc2)CS3)c1`, the minimum inhibitory concentration (MIC) amounted to 12 µg/mL (≈ 30.3 µM) in the assay with Staphylococcus aureus [1]; 12 µg/mL (≈ 30.3 µM) against Aspergillus flavus [2]; 12 µg/mL (≈ 30.3 µM) against Escherichia coli [3]; 6.25 µg/mL (≈ 15.8 µM) in the assay with Pseudomonas aeruginosa [9]; 6.25 µg/mL (≈ 15.8 µM) in the assay on Klebsiella pneumoniae [11]; 6.25 µg/mL (≈ 15.8 µM) in the assay on Aspergillus fumigatus [12]. For the same molecule, the MIC (in the assay with Talaromyces marneffei [13]; in assay [16]) was 12 µg/mL (≈ 30.3 µM) each time. For the same molecule, the zone of inhibition at 12 µg/mL (in assay [17]; with Escherichia coli [6]; in the assay with Aspergillus flavus [18]; in the assay on Staphylococcus aureus [10]; with Talaromyces marneffei [21]) was 11 mm in each case. Besides, the zone of inhibition at 6.25 µg/mL in the assay on Aspergillus fumigatus [8], in the assay on Klebsiella pneumoniae [19] and in the assay on Pseudomonas aeruginosa [20] was 16 mm each time.
In turn, `Cc1ccc(C2=Nn3c(nnc3-c3cc(Cl)cc(Cl)c3Cl)SC2)cc1` displayed an inhibition in vivo at 50 mg/kg with Rattus norvegicus of 19.4%. Besides, the MIC in the assay on Staphylococcus aureus [1] was 6.25 µg/mL (≈ 15.3 µM); in the assay on Aspergillus flavus [2], 6.25 µg/mL (≈ 15.3 µM); against Escherichia coli [3], 6.25 µg/mL (≈ 15.3 µM); against Pseudomonas aeruginosa [9], 12 µg/mL (≈ 29.3 µM); against Klebsiella pneumoniae [11], 12 µg/mL (≈ 29.3 µM); in the assay with Aspergillus fumigatus [12], 6.25 µg/mL (≈ 15.3 µM). Moreover, the MIC (in the assay on Talaromyces marneffei [13]; in assay [16]) was 6.25 µg/mL (≈ 15.3 µM) each time. In addition, the zone of inhibition at 6.25 µg/mL (with Staphylococcus aureus [22]; in the assay with Aspergillus flavus [24]; in [25]; with Talaromyces marneffei [5]; with Aspergillus fumigatus [8]; with Escherichia coli [27]) was 16 mm in each case. The zone of inhibition at 12 µg/mL in the assay with Pseudomonas aeruginosa [23] and in the assay with Klebsiella pneumoniae [26] was 11 mm each time.
For the molecule `COc1ccc(-c2nn3c(-c4cc(Cl)cc(Cl)c4Cl)nnc3s2)cc1`, 50 mg/kg produced 25.8% inhibition in vivo in the assay with Rattus norvegicus. In addition, the MIC with Staphylococcus aureus [1] came out at 6.25 µg/mL (≈ 15.2 µM); against Aspergillus flavus [2], 6.25 µg/mL (≈ 15.2 µM); with Escherichia coli [3], 6.25 µg/mL (≈ 15.2 µM); against Pseudomonas aeruginosa [9] it was 6.25 µg/mL (≈ 15.2 µM); against Klebsiella pneumoniae [11], 6.25 µg/mL (≈ 15.2 µM); in the assay on Aspergillus fumigatus [12], 6.5 µg/mL (≈ 15.8 µM). For the same molecule, the MIC (in the assay with Talaromyces marneffei [13]; in [16]) was 6.25 µg/mL (≈ 15.2 µM) each time. Further, the zone of inhibition at 6.25 µg/mL (in the assay with Staphylococcus aureus [22]; in the assay on Aspergillus flavus [24]; in assay [25]; with Talaromyces marneffei [5]; with Klebsiella pneumoniae [19]; in the assay on Pseudomonas aeruginosa [20]) was 16 mm in each case. In the assay on Escherichia coli [27], the zone of inhibition at 6.25 µg/mL turned out to be 16 mm. Besides, the zone of inhibition at 6.5 µg/mL with Aspergillus fumigatus [28] was 16 mm.
Regarding `O=C(O)c1cn(C2CC2)c2cc(N3CCNCC3)c(F)cc2c1=O` [CIPROFLOXACIN], the MIC in the assay on Staphylococcus aureus [1] worked out at 1.56 µg/mL (≈ 4.71 µM); against Klebsiella pneumoniae [11], 6.25 µg/mL (≈ 18.9 µM). In addition, the zone of inhibition at 6.25 µg/mL in the assay on Klebsiella pneumoniae [19], with Pseudomonas aeruginosa [20] and with Escherichia coli [27] was 16 mm in each case. In addition, in the assay on Staphylococcus aureus [29], the zone of inhibition at 1.56 µg/mL was 22 mm.

The inhibition in vivo is how much of the control response was suppressed. Read a low inhibition in vivo as a response near the control. What is called MIC is the least concentration at which growth counts as inhibited.
